ChEMBL document CHEMBL1132282, “Discovery of novel non-peptide CCR1 receptor antagonists” (J Med Chem, 1999)

Legend:
[1] = biological target: T1, C-C chemokine receptor type 1 (Homo sapiens, UniProt P32246); test: Inhibition of [125I]-MIP-1 alpha binding to recombinant human C-C chemokine receptor type 1 expressed in HEK293 cells; type: cell-based
T1 sequence (P32246 whole entry): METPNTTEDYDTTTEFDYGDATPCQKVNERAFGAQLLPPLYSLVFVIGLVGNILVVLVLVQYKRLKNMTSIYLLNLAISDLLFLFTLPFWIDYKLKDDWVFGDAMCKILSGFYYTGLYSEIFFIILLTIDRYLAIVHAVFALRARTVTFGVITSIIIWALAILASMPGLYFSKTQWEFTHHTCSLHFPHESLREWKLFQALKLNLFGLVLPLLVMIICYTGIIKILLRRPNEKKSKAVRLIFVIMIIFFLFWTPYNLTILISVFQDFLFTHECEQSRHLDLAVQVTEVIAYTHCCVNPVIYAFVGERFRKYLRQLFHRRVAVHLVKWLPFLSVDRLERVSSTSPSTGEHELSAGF

[2] = biological target: T1, C-C chemokine receptor type 1; test: Inhibition of MIP-1-alpha-induced intracellular calcium mobilization in HEK293 cells expressing human CCR1 receptor; type: functional, cell-based
Summary of the method: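 HEK-293 cells overexpressing human CCR1 plated at 80 000 cells/well on poly-D-lysine, cultured one day, loaded with 4 μM Fluo-3 for 1 h at 37 °C in HBSS/Hepes with probenecid, then washed. Compound pretreatment 10 min at 37 °C, then 30 nM MIP-1α stimulation. FLIPR fluorescence read over 3 min at 37 °C. Six-concentration dose curves give IC50.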

[3] = biological target: T2, C-C chemokine receptor type 1 (Homo sapiens) (UniProt P32246); test: Inhibition of [125I]-MIP-1 alpha binding to recombinant human C-C chemokine receptor type 1 expressed in HEK293 cells at 10 uM concentration; type: cell-based
T2 sequence (whole entry): T1 sequence (P32246 whole entry)

Row | SMILES | Ki [1] [µM] | IC50 [2] [µM] | inhibition [3] [%]
1 | N#CC(CCCN1CCC(O)(c2ccc(Cl)cc2)CC1)c1ccccc1C(F)(F)F (configuration not stated) | – | – | 25
2 | N#CC(CCCN1CCC(O)(c2ccc(F)cc2)CC1)(c1ccccc1)c1ccccc1 | 0.136 | – | –
3 | N#CC1(CCCN2CCC(O)(c3ccc(Br)cc3)CC2)c2ccccc2Cc2ccccc21 | 0.029 | – | –
4 | N#CC(CCCN1CCC(O)(c2ccc(Cl)cc2)CC1)c1ccccc1Br (configuration not stated) | 0.366 | – | –
5 | N#CC1(CCCN2CCC(O)(c3ccc(Cl)cc3)CC2)c2ccccc2Oc2ccccc21 | 0.234 | – | –
6 | N#CC(CCCN1CCC(O)(c2ccc(I)cc2)CC1)(c1ccccc1)c1ccccc1 | 0.233 | – | –
7 | N#CC(CCCN1CCC(O)(c2ccc(Cl)cc2)CC1)c1ccc(F)cc1 (configuration not stated) | 0.533 | – | –
8 | COc1ccc(C2(O)CCN(CCCC(C#N)(c3ccccc3)c3ccccc3)CC2)cc1 | 0.347 | – | –
9 | COC(=O)C1(c2ccccc2)CCN(CCCC2(C#N)c3ccccc3Cc3ccccc32)CC1 | – | – | 62
10 | N#CC1(CCCN2CCC(O)(c3ccc(Cl)cc3)CC2)c2ccccc2CCc2ccccc21 | 0.045 | 7.7 | –
11 | N#CC(CCCN1CCC(O)(c2ccc(Cl)cc2)CC1)(c1ccccc1)C1CCCCC1 (configuration not stated) | 0.4 | – | –
12 | N#CC1(CCCN2CCC(O)(c3ccc(Cl)cc3)CC2)c2ccccc2C=Cc2ccccc21 | 0.056 | 5.3 | –
13 | N#CC1(CCCN2CCC(O)(c3ccc(Cl)cc3)CC2)c2ccccc2C[S+]([O-])c2ccccc21 (stereo in doubt; 6q) | 0.071 | – | –
14 | COC(=O)C(C#N)(CCCN1CCC(O)(c2ccc(Cl)cc2)CC1)c1ccccc1 (configuration not stated) | 0.053 | – | –
15 | CN(C)c1ccc(C2(O)CCN(CCCC(C#N)(c3ccccc3)c3ccccc3)CC2)cc1 | 1.16 | – | –
16 | N#CC(CCCN1CCC(O)(c2ccc(Cl)cc2)CC1)(c1ccccc1)N1CCCCC1 (configuration not stated) | 0.13 | 4.8 | –
17 | CCOc1ccc(C(C#N)CCCN2CCC(O)(c3ccc(Cl)cc3)CC2)cc1 (configuration not stated) | 1.42 | – | –
18 | N#CC(CCCN1CCC(O)(c2ccc(Cl)cc2)CC1)c1ccccc1 (configuration not stated) | 0.054 | – | –
19 | N#CC1(CCCN2CCC(O)(c3ccc(Cl)cc3)CC2)c2ccccc2C[S+]([O-])c2ccccc21 (stereo in doubt; 6p) | 0.054 | – | –
20 | Cc1ccccc1C1(O)CCN(CCCC2(C#N)c3ccccc3CSc3ccccc32)CC1 (configuration not stated) | 0.164 | – | –
21 | N#CC(CCN1CCC(O)(c2ccc(Cl)cc2)CC1)(c1ccccc1)c1ccccc1 | 4.06 | 0.4 | –
22 | N#CC(CCCN1CCC(O)(c2ccc(N)cc2)CC1)(c1ccccc1)c1ccccc1 | – | – | 33

Row | SMILES | Ki [1] [µM] | IC50 [2] [µM] | inhibition [3] [%]
23 | N#CC1(CCCN2CCC(O)(c3ccc(Br)cc3)CC2)c2ccccc2CSc2ccccc21 (configuration not stated) | 0.022 | – | –
24 | N#CC(CCCN1CCC(O)(c2ccc(Cl)cc2)CC1)c1ccc2ccccc2c1 (configuration not stated) | 0.206 | 7.1 | –
25 | OC1(c2ccc(Cl)cc2)CCN(CCCC(c2ccccc2)c2ccccc2)CC1 | 0.116 | 8.7 | –
26 | N#CC(CCCN1CCC(O)(c2ccc(Cl)cc2)CC1)c1ccc(OCc2ccccc2)cc1 (configuration not stated) | 3.43 | – | –
27 | N#CC(CCCN1CCC(O)(c2ccc(Cl)cc2)CC1)c1ccc(O)cc1 (configuration not stated) | 0.975 | – | –
28 | N#CC(CCCN1CCC(O)(c2ccc(Cl)cc2)CC1)(c1ccccc1)c1ccccc1 [BERLEX COMPOUND] | 0.052 | 2.5 | –
29 | CC(C#N)(CCCN1CCC(O)(c2ccc(Cl)cc2)CC1)c1ccccc1 (configuration not stated) | 0.46 | – | –
30 | N#CC1(CCCN2CCC(O)(c3ccc(Cl)cc3)CC2)c2ccccc2CSc2ccccc21 (configuration not stated) | 0.024 | 7 | –
31 | N#CC(CCCN1CCC(O)(c2ccc(Cl)cc2)CC1)c1ccc(Cl)cc1 (configuration not stated) | 0.463 | – | –
32 | N#CC(CCCN1CCC(O)(c2cccnc2)CC1)(c1ccccc1)c1ccccc1 | 0.206 | – | –
33 | CN1C(=O)c2ccccc2C(C#N)(CCCN2CCC(O)(c3ccc(Cl)cc3)CC2)c2ccccc21 (configuration not stated) | 0.032 | 3.3 | –
34 | COc1ccc(C(C#N)CCCN2CCC(O)(c3ccc(Cl)cc3)CC2)cc1Br (configuration not stated) | 0.074 | 1.9 | –
35 | N#CC(CCCN1CCC(O)(c2ccc(Cl)cc2)CC1)c1cccc2ccccc12 (configuration not stated) | – | – | 51
36 | Cn1cccc1C(C#N)CCCN1CCC(O)(c2ccc(Cl)cc2)CC1 (configuration not stated) | 0.429 | – | –
37 | N#CC1(CCCN2CCC(O)(c3ccc(Cl)cc3)CC2)c2ccccc2COc2ccccc21 (configuration not stated) | 0.034 | 7.7 | –
38 | N#CC(CCCN1CCC(O)(c2ccc(Cl)cc2)CC1)c1cccc([N+](=O)[O-])c1 (configuration not stated) | 0.51 | – | –
39 | N#CC1(CCCN2CCC(C(=O)O)(c3ccccc3)CC2)c2ccccc2Cc2ccccc21 | – | – | 15
40 | N#CC1(CCCN2CCC(O)(c3ccccc3)CC2)c2ccccc2CSc2ccccc21 (configuration not stated) | 0.203 | – | –
41 | C[N+]1(CCCC(C#N)(c2ccccc2)c2ccccc2)CCC(O)(c2ccc(Cl)cc2)CC1 (configuration not stated) | 0.008 | – | –
42 | N#CC1(CCCN2CCC(O)(Cc3ccccc3)CC2)c2ccccc2CSc2ccccc21 (configuration not stated) | 0.405 | – | –
43 | N#CC(CCCN1CCC(O)(c2ccc(-c3ccccc3)cc2)CC1)(c1ccccc1)c1ccccc1 | – | – | 30
44 | CCC(C#N)(CCCN1CCC(O)(c2ccc(Cl)cc2)CC1)c1ccccc1 (configuration not stated) | 0.093 | – | –

The remaining lines, values ahead:

Row | Ki [1] [µM] | IC50 [2] [µM] | inhibition [3] [%] | SMILES
45 | 0.406 | – | – | COC(=O)C(CCCN1CCC(O)(c2ccc(Cl)cc2)CC1)(c1ccccc1)c1ccccc1
46 | 0.092 | 10.9 | – | N#Cc1ccc(C2(O)CCN(CCCC(C#N)(c3ccccc3)c3ccccc3)CC2)cc1
47 | 0.125 | 3.2 | – | N#CCC(C#N)(CCCN1CCC(O)(c2ccc(Cl)cc2)CC1)c1ccccc1 (configuration not stated)
48 | 0.033 | 7 | – | CCOC(=O)C(C#N)(CCCN1CCC(O)(c2ccc(Cl)cc2)CC1)c1ccccc1 (configuration not stated)
49 | 0.623 | – | – | N#CC1(CCCN2CCC(O)(c3cccc(C(F)(F)F)c3)CC2)c2ccccc2CSc2ccccc21 (configuration not stated)
50 | – | – | 0 | N#CC(CCCN1CCCC(O)(c2ccc(F)cc2)C1)(c1ccccc1)c1ccccc1 (configuration not stated)
51 | 0.906 | – | – | N#CC(CCCN1CCC(O)(c2ccccn2)CC1)(c1ccccc1)c1ccccc1
52 | 0.359 | – | – | COc1ccc(C(C#N)CCCN2CCC(O)(c3ccc(Cl)cc3)CC2)cc1 (configuration not stated)
53 | – | – | 22 | N#CC(CCCN1CCC(O)(c2ccc(F)cc2)C1)(c1ccccc1)c1ccccc1 (configuration not stated)
54 | 0.236 | 9.8 | – | N#CC(CCCN1CCC(O)(c2ccc(Cl)cc2)CC1)c1ccsc1 (configuration not stated)
55 | 0.908 | – | – | N#CC(CCCN1CCC(O)(c2ccc(Cl)cc2)CC1)c1cccc(Oc2ccccc2)c1 (configuration not stated)
56 | 0.306 | – | – | N#CC(CCCN1CCC(O)(c2ccc(Cl)cc2)CC1)c1ccccc1Cl (configuration not stated)
57 | 0.009 | – | – | O=C(NCC(CCCN1CCC(O)(c2ccc(Cl)cc2)CC1)(c1ccccc1)c1ccccc1)NC1CCNCC1
58 | – | – | 46 | N#CC(CCCN1CCC(O)(c2ccc(Cl)cc2)CC1)c1ccccc1OCc1ccccc1 (configuration not stated)
59 | 0.156 | 9 | – | N#CC(CCCN1CCC(O)(c2ccc(Cl)cc2)CC1)c1cccc(O)c1 (configuration not stated)
60 | 0.584 | – | – | N#CC(CCCN1CCC(O)(c2ccc(Cl)cc2)CC1)c1ccccn1 (configuration not stated)
61 | 1.33 | – | – | N#CC(CCCN1CCC(O)(c2cc(Cl)cc(Cl)c2)CC1)(c1ccccc1)c1ccccc1
62 | 0.153 | – | – | N#CC(CCCN1CCC(O)(c2ccc(C(F)(F)F)cc2)CC1)(c1ccccc1)c1ccccc1
63 | 0.022 | 0.7 | – | C[N+]1(CCCC(C#N)c2ccc3ccccc3c2)CCC(O)(c2ccc(Cl)cc2)CC1 (configuration not stated)
64 | 0.371 | – | – | N#CC(CCCN1CCC(O)(c2ccc(Cl)cc2)CC1)c1ccccc1F (configuration not stated)

Row | Ki [1] [µM] | IC50 [2] [µM] | inhibition [3] [%] | SMILES
65 | 1.02 | – | – | N#CC(CCCN1CCC(O)(c2cccs2)CC1)(c1ccccc1)c1ccccc1
66 | 0.244 | – | – | NCC(CCCN1CCC(O)(c2ccc(Cl)cc2)CC1)(c1ccccc1)c1ccccc1
67 | – | – | 0 | N#CC(CCCN1CCC(O)(c2ccc(Cl)cc2)CC1)c1cccc(OCc2ccccc2)c1 (configuration not stated)
68 | 0.715 | – | – | N#CC(CCCN1CCC(O)(c2ccc3ccccc3c2)CC1)(c1ccccc1)c1ccccc1
69 | 0.79 | – | – | N#CC(CCCN1CCC(O)(c2ccc(Cl)cc2)CC1)c1ccccc1O (configuration not stated)
70 | 0.224 | – | – | N#CC1(CCCN2CCC(O)(c3ccc(Cl)c(C(F)(F)F)c3)CC2)c2ccccc2CSc2ccccc21 (configuration not stated)
71 | 0.044 | 3 | – | N#CC1(CCCN2CCC(O)(c3ccc(F)cc3)CC2)c2ccccc2CSc2ccccc21 (configuration not stated)
72 | 0.078 | 1.6 | – | N#CC(CCCCN1CCC(O)(c2ccc(Cl)cc2)CC1)(c1ccccc1)c1ccccc1
73 | 0.098 | 5.8 | – | N#Cc1ccccc1C(C#N)CCCN1CCC(O)(c2ccc(Cl)cc2)CC1 (configuration not stated)
74 | 0.006 | 1.8 | – | C[N+]1(CCCC(c2ccccc2)c2ccccc2)CCC(O)(c2ccc(Cl)cc2)CC1 (configuration not stated)
75 | 0.099 | 5.6 | – | N#CC(CCCCCN1CCC(O)(c2ccc(Cl)cc2)CC1)(c1ccccc1)c1ccccc1
76 | 0.051 | 8.3 | – | N#CC(CCCCl)(CCCN1CCC(O)(c2ccc(Cl)cc2)CC1)c1ccccc1 (configuration not stated)
77 | 1 | – | – | N#CC(CCCN1CCC(O)(c2ccc(Cl)cc2)CC1)c1cccnc1 (configuration not stated)
78 | 0.497 | – | – | COc1cc(C(C#N)CCCN2CCC(O)(c3ccc(Cl)cc3)CC2)cc(OC)c1OC (configuration not stated)
79 | 0.128 | 8.4 | – | N#CC(CCCN1CCC(O)(c2ccc(Cl)cc2)CC1)c1cccs1 (configuration not stated)
80 | 0.385 | – | – | N#CC(CCCN1CCC(O)(c2cccc(Cl)c2)CC1)(c1ccccc1)c1ccccc1
81 | 4.01 | – | – | CCCCC1(O)CCN(CCCC(C#N)(c2ccccc2)c2ccccc2)CC1
82 | 0.33 | – | – | N#CC(CCCN1CCC(O)(c2ccc(Cl)cc2)CC1)c1c(F)c(F)c(F)c(F)c1F (configuration not stated)
83 | 7.5 | – | – | N#CC(CCCN1CCC(CO)(c2ccccc2)CC1)(c1ccccc1)c1ccccc1
